Data: ChEMBL document CHEMBL4513216, “Probing the Open Global Health Chemical Diversity Library for Multistage-Active Starting Points for Next-Generation Antimalarials” (ACS Infect Dis, 2020)

assay: Toxicity liver stage against HepG2, at 10uM; type: cell-based; design: test concentration 10 uM, cell line HepG2-A16-CD81EGFP; settings: human, HepG2-A16-CD81EGFP cells; read-out: INHIBITION
Outline: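 Uninfected HepG2-A16-CD81EGFP cells, 3 × 10^3 per well, 1536-well, plated on prespotted compound at 10 μM final, parasite-free screening media added to match infected plates; puromycin 10 μM positive, DMSO 0.5% negative; run in parallel with 48 h PbLuc assay at 37 °C, 5% CO2; viability by CellTiter-Glo luminescence, normalized to controls.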

Compound | cytotoxicity at 10 µM
CN(Cc1ccccc1C(F)(F)F)C(C(N)=O)c1ccccc1 (stereo not given) | 13.2%
CNC(=O)c1cc(C)n(-c2ccccc2)n1 | -0.142%
Cc1ccc(S(=O)(=O)N2CCC(S(C)(=O)=O)CC2)cc1C | 2.59%
N#Cc1cccc(N2CCCC3(CN(C(=O)NC4CC4)CCO3)C2)c1 (stereo not given) | 12.1%
CC(C)C(=O)N1CCC12CCCN(C(=O)c1ccccc1)C2 (stereo not given) | 6.8%
COCC(=O)N1CCn2c(Cn3cncn3)cnc2C1C (stereo not given) | 0.53%
CN(C)CC1CSCCCN1C(=O)c1ccc(C(C)(C)C)cc1 (stereo not given) | 6.25%
Cc1ccc(C)c(NC(=O)c2n[nH]c(-n3cnnc3)n2)c1 | 3.43%
Clc1ccc(OCCc2cc(C3CCN(c4ncccn4)C3)n[nH]2)cc1 (stereo not given) | 7.45%
CN1CCCC(c2cccc(-c3cccc(F)c3)n2)C1 (stereo not given) | -2.4%
COCCC(=O)N1CCCC(c2n[nH]cc2C)C1 (stereo not given) | -1.75%
O=C1CN(Cc2ccc3ccccc3n2)CCN1C1CCCC1 | -3.45%
CS(=O)(=O)Cc1cccc(CNS(=O)(=O)c2ccc(F)c(F)c2)c1 | 1.33%
Cc1nnc(CNC(C)c2cc(C)c(F)c(C)c2)s1 (stereo not given) | -3.7%
CCN(CC)C(=O)CCNC(=O)c1c[nH]c2ccc(OC)cc12 | 1.86%
O=C(CC1COCCN1C(=O)c1cscn1)c1ccccc1 (stereo not given) | 6.24%
Cc1cc(CC(=O)NCC(O)COc2ccc(F)c(F)c2)no1 (stereo not given) | -5.03%
CC(NC(=O)NCCCn1cccn1)c1ccncc1 (stereo not given) | 15.3%
Cc1cccc(CN2CCC(NCC3CNc4cc(C)nn4C3)CC2)c1 (stereo not given) | 7.36%
CCc1cc(NCc2cccnc2N2CCCCC2)n2ncnc2n1 | 10.5%
NC(=O)C1CCN(CCc2ccc(NCc3ccsc3)cc2)CC1 | 0.867%
Cc1noc(C)c1CN(C)Cn1nccc1-c1cccnc1 | -0.532%

Compound | cytotoxicity at 10 µM
Cc1cnn(CC2CC2)c1NC(=O)c1cccnc1O | 6.62%
COCCN(CCOC)c1ncccc1Cl | 3.94%
CC(c1nnc(-c2ccccc2)o1)N1CCc2cncnc2C1 (stereo not given) | 8.59%
CC(C)n1cnnc1C1CCCN(S(=O)(=O)c2c[nH]cn2)C1 (stereo not given) | -6.6%
CCc1nn(C)c2[nH]nc(NC(=O)c3cccnc3NC(C)C)c12 | 3.07%
COc1ccc(CC2CCCN2CCCC#N)cc1 (stereo not given) | -54.7%
O=C(CSCc1ccccn1)N(Cc1ccsc1)C1CC1 | -9.8%
CC(O)CNC(=O)NCCCN1CCN(c2ncccn2)CC1 (stereo not given) | -48.8%
CCC(C)(NCC(=O)N(c1ccccc1)C(C)C)c1nc(C)cs1 (stereo not given) | 10.9%
CC(C)c1cc(C(=O)N2CCN(Cc3ccsc3)CC2)n[nH]1 | 0.0711%
CN(Cc1cnccn1)C(=O)c1ccnc(OC2CCC2)c1 | 0.0711%
O=C(O)C1(n2cccn2)CCN(Cc2nc(-c3ccccc3)no2)CC1 | 6.74%
Cc1ccc(C2(O)CCN(Cc3nnc(-c4cccnc4)o3)CC2)nc1 | -7.77%
COCCN1CC2(CCCN(C(=O)NCc3ccccc3)C2)CCC1=O (stereo not given) | -9.31%
CCN1CC(C(=O)N2CCN(CCn3cccc3)CC2)CC1=O (stereo not given) | -3.64%
CCNc1ncc(C(=O)N(C)Cc2nc3cc(Cl)ccc3[nH]2)cn1 | -44.3%
Cc1csc2c(=O)n(C(C)Cc3cccnc3)cnc12 (stereo not given) | 9.98%
COc1cccc2c1OCC(C(=O)NCc1nc3c(s1)CCCC3)C2 (stereo not given) | -43.3%
C[C@@H](N)C(=O)N1CCC(c2[nH]ncc2-c2ccccc2)CC1 | -3.81%
CCOCCn1c(=O)n(Cc2ccc(F)cc2)c2ncc(C(=O)O)cc21 | 0.902%
CC(C)c1cc(NC(CCO)c2ccccc2)n2nccc2n1 (stereo not given) | -45.4%
CCN1CCc2[nH]cnc2C12CCN(C(=O)CCCn1cncn1)CC2 | -19.2%

Compound | cytotoxicity at 10 µM
O=C(Cc1cccc(O)c1)N1CCCC(OCc2cccnc2)C1 (stereo not given) | 1.5%
CCC(C(=O)NCc1ccncc1)N(c1cccc(C)c1)S(C)(=O)=O (stereo not given) | -5.88%
CC(C)C(=O)NCCNc1nccc(-c2cc(C(=O)O)ccn2)n1 | -24%
CCn1cnnc1CNC(=O)N1CCN(c2ccc(OC)cc2)CC1 | -1.62%
CCn1cnnc1CNC(=O)N1CCN(c2ccccc2O)CC1 | -1.47%
Cc1noc(C)c1CN(Cc1cccs1)C1CCS(=O)(=O)C1 (stereo not given) | -0.375%
Cc1oc(-c2cccs2)nc1C(=O)N1CCCC1Cn1cccn1 (stereo not given) | -7.22%
CCCc1n[nH]c(C2CN(C(=O)c3cncnc3C)CCO2)n1 (stereo not given) | -12.9%
CC(C)c1nn(C)c(N(C)C)c1CNCCC(=O)NC1CCCCC1 | -2.89%
CC1CN(C)CCN1CC(=O)NCCOc1ccc(Cl)cc1 (stereo not given) | -8.69%
Cc1ccc(C(=O)NS(=O)(=O)c2ccccc2Cl)c(=O)[nH]1 | -8.81%
Cn1ccc(C(=O)N2CCN(c3ccccn3)CC2)cc1=O | -9.43%
O=C(CCOc1ccccc1F)N1CCCC(n2cncn2)C1 (stereo not given) | -1.22%
Cc1ccccc1OCCCC(=O)N1CCCC(n2cncn2)C1 (stereo not given) | -4.36%
O=C(c1cccnc1N1CCOCC1)N1CCCC(n2cncn2)C1 (stereo not given) | -3.37%
CC(=O)c1ccc(OCC(=O)NS(=O)(=O)c2cccnc2)cc1 | -18%
O=C(Nc1cn[nH]c1)c1ccncc1 | -6.01%
CN(Cc1ccncc1)C(=O)NC1CCCN(c2ncccn2)C1 (stereo not given) | -14%
Cn1cnnc1C1CCN(C(=O)c2cc3c(s2)CCCC3)CC1 | -19%
O=C(c1cnc2c(cnn2C2CCCC2)c1)N1CCCSCC1 | -9.3%
CCc1nccn1CC1CCCN1S(=O)(=O)Cc1ccccc1 (stereo not given) | -13.4%
Cc1cnc(CN2CCCC(c3cc(C)[nH]n3)C2)cn1 (stereo not given) | 0.802%

Compound | cytotoxicity at 10 µM
Cc1cc(OCC(=O)N2CCCC(c3noc(C(C)C)n3)C2)no1 (stereo not given) | -4.56%
CC(C)(C)n1ncc2c1CCCC2NCc1cccc2c1OCCO2 (stereo not given) | -2.69%
O=C(c1ccnc(-n2ccnc2)c1)N1CCCC(n2cccn2)C1 (stereo not given) | 1.21%
COCCNC(=O)CN1CCCC1c1c(C)nn(C)c1Cl (stereo not given) | -0.185%
c1ncn(CC2CN(CCCOc3ccc4c(c3)OCO4)CCO2)n1 (stereo not given) | -1.85%
Cc1ccc(N2CCCC(NCc3sccc3C)C2)nn1 (stereo not given) | -3.8%
CCc1nccn1C1CCCN(C(=O)c2cccc3c2OCO3)C1 (stereo not given) | -8.87%
O=C(NCCNc1ncccn1)C1CC(=O)N(CC2CC2)C1 (stereo not given) | -14%
Cc1cnc(C(=O)NC(COCC(C)C)c2ccco2)cn1 (stereo not given) | -19.6%
Cc1cc(C)n(C2CCCN(C(=O)c3c(C)c(C)n[nH]c3=O)C2)n1 (stereo not given) | 3.18%
CCn1cnnc1CNC(=O)N(C)Cc1ccc(F)c(F)c1 | -11.4%
Cc1ccccc1CN1CCCN(C2CCOC2=O)CC1 (stereo not given) | -3.09%
COc1ccccc1CNC(=O)N1CCCC(NS(C)(=O)=O)C1 (stereo not given) | 5.05%
Cc1ccc(-c2nc(CN3CCn4c(nnc4C4CC4)C3)cs2)o1 | -0.215%
COc1nc2cc(C)ccc2cc1CN(C)Cc1cc(C)[nH]n1 | 4.3%
CN(C)CC1COCCN1C(=O)C1(c2cccs2)CCCC1 (stereo not given) | -9.52%
CN(C)CCOCc1nnc2n1CCN(CC1CC1)CC2 | -4.87%
CCOCC1CN(C(=O)c2cc(C)oc2C)Cc2c1cnn2C (stereo not given) | 9.64%
NC(=O)C1CNCCN1C(=O)COc1ccccc1 (stereo not given) | 1.6%
